# Laboratory results reported in ChEMBL document CHEMBL1156597, “Structure-activity relationship of kahalalide F synthetic analogues” (J Med Chem, 2008).
# Tests used:
# DU-145 = experiment: Cytotoxicity against human DU145 cells after 48 hrs by SRB assay; format: functional, cell-based; conditions: Homo sapiens, DU-145, 48 h; for CC50: read-out: LC50 (the source's name)
# Method in brief: (§1)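 Cells grown in RPMI 1640 with 10% FBS and penicillin/streptomycin at 37 °C and 5% CO₂, trypsinized, then seeded at 5 × 10³/well. After 18 h drug-free attachment, samples in DMSO/EtOH/PBS (0.5:0.5:99) were added for 48 h continuous exposure. Cells were fixed with cold TCA (1 h, 4 °C) and stained with SRB (10 min). Tris-solubilized stain read at 490 nm. Triplicate wells, mean ± SD; GI₅₀ derived.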
# LNCaP = experiment: Cytotoxicity against human LNcaP cells after 48 hrs by SRB assay; format: functional; conditions: for CC50: read-out: LC50 (the source's name); method in brief: as §1
# [1] = Cytotoxicity against human IGROV cells after 48 hrs by SRB assay; format: functional; conditions: for CC50: read-out: LC50 (the source's name); method in brief: as §1
# [2] = Cytotoxicity against human IGROV-ET cells after 48 hrs by SRB assay; format: functional; conditions: for CC50: read-out: LC50 (the source's name); method in brief: as §1
# SK-BR-3 = experiment: Cytotoxicity against human SKBR3 cells after 48 hrs by SRB assay; format: functional; conditions: SK-BR-3, 48 h; for GI50: read-out: GI50; for CC50: read-out: LC50 (the source's name); method in brief: as §1
# SK-MEL-28 = experiment: Cytotoxicity against human SK-MEL-28 cells after 48 hrs by SRB assay; format: functional, cell-based; conditions: Homo sapiens, SK-MEL-28, 48 h; for CC50: read-out: LC50 (the source's name); method in brief: as §1
# A549 = experiment: Cytotoxicity against human A549 cells after 48 hrs by SRB assay; format: functional, cell-based; conditions: Homo sapiens, A549, 48 h; method in brief: as §1
# K562 = experiment: Cytotoxicity against human K562 cells after 48 hrs by SRB assay; format: functional; conditions: K562, 48 h; for CC50: read-out: LC50 (the source's name); method in brief: as §1
# PANC-1 = experiment: Cytotoxicity against human PANC1 cells after 48 hrs by SRB assay; format: functional; conditions: PANC-1, 48 h; for CC50: read-out: LC50 (the source's name); method in brief: as §1
# HT-29 = experiment: Cytotoxicity against human HT29 cells after 48 hrs by SRB assay; format: functional, cell-based; conditions: Homo sapiens, HT-29, 48 h; for CC50: read-out: LC50 (the source's name); method in brief: as §1
# LoVo [3] = experiment: Cytotoxicity against human LoVo cells after 48 hrs by SRB assay; format: functional; conditions: for CC50: read-out: LC50 (the source's name)
# LoVo [4] = experiment: Cytotoxicity against human doxorubicin resistant LoVo cells after 48 hrs by SRB assay; format: functional; conditions: for CC50: read-out: LC50 (the source's name); method in brief: as §1
# HeLa = experiment: Cytotoxicity against human HeLa cells after 48 hrs by SRB assay; format: functional; conditions: for CC50: read-out: LC50 (the source's name); method in brief: as §1
# [5] = Cytotoxicity against human HeLa-APL cells after 48 hrs by SRB assay; format: functional; method in brief: as §1
smiles,measurement,setting,value
C/C=C1\NC(=O)[C@H](Cc2ccccc2)NC(=O)[C@@H](C(C)C)NC(=O)[C@@H]([C@H](C)CC)NC(=O)[C@H](NC(=O)[C@H](NC(=O)[C@H](CCCN)NC(=O)[C@H]2CCCN2C(=O)[C@H](NC(=O)[C@H](CCC2CCCCC2)NC(=O)[C@@H](NC(=O)[C@H](NC(=O)CCCC(C)C)C(C)C)[C@@H](C)O)C(C)C)[C@H](C)CC)[C@H](C)OC(=O)[C@H](C(C)C)NC1=O,GI50,DU-145,507 nM
same,GI50,DU-145; read-out: GI50,350 nM
same,CC50,DU-145,709 nM
same,GI50,LNCaP,639 nM
same,TGI,LNCaP,909 nM
same,CC50,LNCaP,1290 nM
same,TGI,[1],2940 nM
same,GI50,[1]; read-out: GI50,284 nM
same,CC50,[1],3870 nM
same,GI50,[2],380 nM
same,GI50,[2]; read-out: GI50,377 nM
same,CC50,[2],455 nM
same,TGI,SK-BR-3,267 nM
same,GI50,SK-BR-3,234 nM
same,CC50,SK-BR-3,230 nM
same,GI50,SK-MEL-28,467 nM
same,GI50,SK-MEL-28; read-out: GI50,329 nM
same,CC50,SK-MEL-28,626 nM
same,GI50,A549,233 nM
same,LC50,A549,437 nM
same,GI50,A549; read-out: GI50,186 nM
same,CC50,K562,1850 nM
same,GI50,PANC-1,1040 nM
same,TGI,PANC-1,1380 nM
same,CC50,PANC-1,1700 nM
same,GI50,HT-29,235 nM
same,TGI,HT-29,265 nM
same,CC50,HT-29,0.299 µg/mL
same,GI50,LoVo [3],240 nM
same,TGI,LoVo [3],256 nM
same,CC50,LoVo [3],273 nM
same,GI50,LoVo [4],114 nM
same,TGI,LoVo [4],153 nM
same,CC50,LoVo [4],1000 nM
same,GI50,HeLa,394 nM
same,TGI,HeLa,628 nM
same,CC50,HeLa,829 nM
same,GI50,[5],462 nM
same,LC50 (concentration giving 50% net cell kill),[5],732 nM
same,TGI,[5],672 nM
C/C=C1\NC(=O)[C@H](Cc2ccccc2)NC(=O)[C@@H](C(C)C)NC(=O)[C@@H]([C@H](C)CC)NC(=O)[C@H](NC(=O)[C@H](NC(=O)[C@H](CCCN)NC(=O)[C@H]2CCCN2C(=O)[C@H](NC(=O)[C@@H](NC(=O)[C@@H](NC(=O)[C@H](NC(=O)CCCC(C)C)C(C)C)[C@@H](C)O)C(C)C)C(C)C)[C@H](C)CC)[C@@H](C)OC(=O)[C@H](C(C)C)NC1=O,CC50,DU-145,10600 nM
same,GI50,LNCaP,19300 nM
same,TGI,LNCaP,20300 nM
same,CC50,LNCaP,4920 nM
same,TGI,[1],106000 nM
same,GI50,[1]; read-out: GI50,73200 nM
same,CC50,[1],72400 nM
same,TGI,[2],4480 nM
same,GI50,[2]; read-out: GI50,3760 nM
same,CC50,[2],2130 nM
same,CC50,SK-BR-3,1690 nM
same,CC50,SK-MEL-28,1770 nM
same,LC50,A549,1920 nM
same,CC50,K562,4420 nM
same,CC50,PANC-1,8900 nM
same,CC50,HT-29,3790 nM
same,CC50,LoVo [3],5540 nM
same,GI50,LoVo [4],6030 nM
same,TGI,LoVo [4],7370 nM
same,CC50,LoVo [4],4080 nM
same,CC50,HeLa,1910 nM
same,LC50 (concentration giving 50% net cell kill),[5],2360 nM
C/C=C1\NC(=O)[C@H](Cc2ccccc2)NC(=O)[C@@H](C(C)C)NC(=O)[C@@H]([C@H](C)CC)NC(=O)[C@H](NC(=O)[C@H](NC(=O)[C@H](CCCN)NC(=O)[C@H]2CCCN2C(=O)[C@H](NC(=O)[C@@H](NC(=O)[C@@H](NC(=O)[C@H](NC(=O)CC[C@@H](C)[C@H]2CC[C@H]3[C@@H]4CC[C@@H]5C[C@H](OC(=O)C(F)(F)F)CC[C@]5(C)[C@H]4CC[C@]23C)C(C)C)[C@@H](C)O)C(C)C)C(C)C)[C@H](C)CC)[C@H](C)OC(=O)[C@H](C(C)C)NC1=O,GI50,DU-145,524 nM
same,GI50,DU-145; read-out: GI50,394 nM
same,CC50,DU-145,568 nM
same,GI50,LNCaP,851 nM
same,TGI,LNCaP,912 nM
same,CC50,LNCaP,980 nM
same,GI50,[1],500 nM
same,GI50,[1]; read-out: GI50,375 nM
same,CC50,[1],404 nM
same,GI50,[2],406 nM
same,GI50,[2]; read-out: GI50,352 nM
same,CC50,[2],468 nM
same,TGI,SK-BR-3,166 nM
same,GI50,SK-BR-3,118 nM
same,CC50,SK-BR-3,233 nM
same,GI50,SK-MEL-28,190 nM
same,GI50,SK-MEL-28; read-out: GI50,209 nM
same,CC50,SK-MEL-28,172 nM
same,GI50,A549,949 nM
same,LC50,A549,851 nM
same,GI50,A549; read-out: GI50,1060 nM
same,GI50,K562,967 nM
same,TGI,K562,795 nM
same,CC50,K562,1170 nM
same,GI50,PANC-1,1640 nM
same,TGI,PANC-1,1440 nM
same,CC50,PANC-1,1440 nM
same,GI50,HT-29,387 nM
same,TGI,HT-29,450 nM
same,CC50,HT-29,761 nM
same,GI50,LoVo [3],340 nM
same,TGI,LoVo [3],374 nM
same,CC50,LoVo [3],795 nM
same,GI50,LoVo [4],227 nM
same,TGI,LoVo [4],220 nM
same,CC50,LoVo [4],211 nM
same,GI50,HeLa,1070 nM
same,TGI,HeLa,978 nM
same,CC50,HeLa,886 nM
same,GI50,[5],1040 nM
same,LC50 (concentration giving 50% net cell kill),[5],638 nM
same,TGI,[5],802 nM
